Calls of active or inactive are those of the source. The rule behind the calls is not given here. Where only a bound is given, the exact number is not on record here.

For data set [1], the system named is HEp-2. In words: Cytotoxicity against human HEp-2 cells assessed as decrease in cell integrity at 100 uM by LDH assay. Conditions: hep-2, 100 µM. Also noted: scale not given: the % may be the effect or the level left. The data set is classed as cell-based. The gist of the method: (§1)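 HEp-2 cells were seeded at 5000/well and treated 24 h later at two doses, with 1% DMSO and media-only controls, in triplicate, for 8 h. Maximum-release wells were lysed with 0.8% Triton X-100 45 min before supernatant collection. Supernatant was incubated with CytoTox reagent for 30 min, then stop solution, and read at A490. Extracellular LDH is given as % of maximum release.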

Data set [2] deals with Chlamydia trachomatis. In words: Antibacterial activity against Chlamydia trachomatis D (D/UW-3/Cx; CtD) infected in HEp-2 cells assessed as log reduction in infectivity unit at 25 uM measured after 44 hrs. The data set is classed as functional. Summed up:
(§2)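 C. trachomatis D was grown in HEp-2 cells and C. pecorum G in McCoy B cells, in high-glucose DMEM with 10% heat-inactivated FCS, 4 mM alanyl-glutamine, streptomycin and gentamicin. Cells were seeded at 20,000/well 24 h before infection, at MOI 12 (CtD) or MOI 4 (CpG). Infection was synchronised by centrifugation at 500×g, 28 °C, 30 min. Dose series added 16 h PI, with 1% DMSO and media controls. Read-out was IFU/mL; n=3.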

Data set [3] has as its system HEp-2. Kind of data set: Cytotoxicity against human HEp-2 cells assessed as reduction in MTS absorbance at 100 uM by MTS assay. Set-up: scale not given: the % may be the effect or the level left. The format is cell-based. The following applies: hep-2, 100 µM. The gist of the method:
(§3)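 HEp-2 cells were seeded at 5000/well and treated 24 h later with compound (two doses) alongside 1% DMSO and media controls, in triplicate. After 24 h treatment, medium was replaced with fresh supplemented DMEM. MTS/PMS was added for 4 h and absorbance read at 490 nm. Results are expressed as % MTS reduction relative to 1% DMSO-treated cells.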
In general terms: Tetrazolium assays rely on reduction of a dye to a coloured formazan, in cell work by metabolically active cells.

Data set [4] has as its target T1, Probable periplasmic serine endoprotease DegP-like (Chlamydia trachomatis, UniProt P18584).
T1 sequence (P18584 whole entry): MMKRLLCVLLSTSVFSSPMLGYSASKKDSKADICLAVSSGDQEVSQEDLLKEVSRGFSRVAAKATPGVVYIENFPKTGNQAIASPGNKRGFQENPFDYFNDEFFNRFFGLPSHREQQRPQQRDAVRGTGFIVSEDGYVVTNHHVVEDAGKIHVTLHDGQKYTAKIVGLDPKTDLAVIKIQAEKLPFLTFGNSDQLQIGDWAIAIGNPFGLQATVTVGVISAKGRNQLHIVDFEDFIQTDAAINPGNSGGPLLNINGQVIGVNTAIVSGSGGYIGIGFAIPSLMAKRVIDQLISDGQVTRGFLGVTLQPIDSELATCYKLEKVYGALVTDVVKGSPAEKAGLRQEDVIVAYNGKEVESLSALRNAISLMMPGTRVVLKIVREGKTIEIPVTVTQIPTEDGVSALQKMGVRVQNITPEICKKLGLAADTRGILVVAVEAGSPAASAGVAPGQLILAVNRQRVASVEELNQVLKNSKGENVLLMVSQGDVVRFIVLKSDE
In words: Inhibition of recombinant ctHtrA serine protease using MeOCoum-ENLHLPLPI1F-D as substrate pretreated for 10 min followed by substrate addition and measured after 30 minutes. The gist of the method: (§4)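 Recombinant CtHtrA was tested against a six-dose inhibitor series in 50 mM Tris, 20 mM MgCl₂, pH 7.0. Plates were shaken before each of multiple reads per well. Each dose was run in triplicate, with a JO146 dose series (n=3) and DMSO controls (n=6). Relative inhibition is IC50(JO146)/IC50(compound), because IC50 varied between batches.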

The subject of data set [5] is Chlamydia pecorum. Kind of data set: Antibacterial activity against Chlamydia pecorum G (MC/MarsBar;CpG) infected in McCoy B cells assessed as log reduction in infectivity unit at 25 uM measured after 44 hrs. The format is functional, organism-based. The following applies: VR629 G (MC/MarsBar;CpG). The gist of the method:
as §2

The test system of data set [6] is HEp-2. In words: Cytotoxicity against human HEp-2 cells assessed as decrease in cell integrity at 25 uM by LDH assay. The data set is classed as cell-based. Set-up: scale not given: the % may be the effect or the level left. The following applies: hep-2, 25 µM. The gist of the method: as §1
In another data set the test system is Escherichia coli. In words: Antibacterial activity against Escherichia coli assessed as growth inhibition at 50 uM. The data set is classed as functional, organism-based. The gist of the method:
(§5)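 Broth microdilution MIC in cation-adjusted Mueller Hinton broth. Compound was 2-fold serially diluted from 32 µg/mL (approx. 50 µM) to 0.015 µg/mL. The inoculum was about 5×10⁵ CFU/mL from overnight cultures. Plates were incubated at 37 °C with shaking for 24 h. MIC was the lowest concentration without growth; technical triplicate.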

For another data set, the system named is Pseudomonas aeruginosa. In words: Antibacterial activity against Pseudomonas aeruginosa assessed as growth inhibition at 50 uM. The format is functional, organism-based. Summed up:
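P. aeruginosa PAO1 was grown overnight in fluorescent broth (pH 7.0) at 37 °C with shaking, diluted 1/1000 with added MgSO₄, and given compound at 50 or 100 µM final. DMSO controls were 0.5% or 1%. OD600 and fluorescence (ex 405/em 460 nm) were read every 15 min for 24 or 48 h. Pyoverdine was quantified as area under the curve.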

Data set [7] addresses T2, Probable periplasmic serine endoprotease DegP-like (Chlamydia trachomatis) (UniProt P18584).
T2 sequence (whole entry): T1 sequence (P18584 whole entry)
In words: Ratio of JO146 IC50 to test compound IC50 for inhibition of recombinant ctHtrA serine protease using Me0Coum-ENLHLPLPI1F-D as substrate pretreated for 10 minutes followed by substrate addition and measured after 30 minutes. Summed up: as §4

Another data set has as its target T3, Neutrophil elastase (Homo sapiens, UniProt P08246).
T3 sequence (P08246 whole entry): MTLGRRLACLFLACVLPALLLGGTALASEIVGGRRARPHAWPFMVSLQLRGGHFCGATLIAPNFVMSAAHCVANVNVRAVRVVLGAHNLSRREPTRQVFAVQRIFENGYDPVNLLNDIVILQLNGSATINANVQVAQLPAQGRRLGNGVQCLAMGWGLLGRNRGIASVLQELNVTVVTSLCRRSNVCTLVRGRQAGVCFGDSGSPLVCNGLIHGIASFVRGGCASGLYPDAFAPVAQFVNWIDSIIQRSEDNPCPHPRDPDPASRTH
Kind of data set: Inhibition of human neutrophil elastase using methoxysuccinyl-Ala-Ala-Pro-Val-pNA as substrate incubated for 15 min.

The subject of a further data set is Staphylococcus aureus. In words: Antibacterial activity against Staphylococcus aureus assessed as growth inhibition at 50 uM. The data set is classed as functional, organism-based. Summed up:
as §5

The subject of data set [8] is Chlamydia pecorum. In words: Antibacterial activity against Chlamydia pecorum G (MC/MarsBar;CpG) infected in McCoy B cells assessed as reduction in bacterial titer at 50 to 100 uM measured after 44 hrs. The data set is classed as functional, organism-based. The following applies: VR629 G (MC/MarsBar;CpG), dose 50-100 µM. The gist of the method:
as §2

Data set [9] relates to Chlamydia trachomatis. In words: Antibacterial activity against Chlamydia trachomatis D (D/UW-3/Cx; CtD) infected in HEp-2 cells assessed as reduction in bacterial titer at 50 to 100 uM measured after 44 hrs. The format is functional, organism-based. The following applies: dose 50-100 µM. The gist of the method: as §2
The test system of data set [10] is HEp-2. In words: Cytotoxicity against human HEp-2 cells assessed as reduction in MTS absorbance at 25 uM by MTS assay. The format is cell-based. The following applies: hep-2, 25 µM. Summed up: as §3

Turning to `CCC(C)C(NC(=O)C(C)n1cccc(NC(=O)OC(C)(C)C)c1=O)P(=O)(Oc1ccccc1)Oc1ccccc1` (configuration not stated), the figures for the Activity with HEp-2 [1] and in the data set on HEp-2 [3] were less than 10% and “<= 25%”, respectively. In addition, the outcome in the data set on Chlamydia trachomatis [2] and in the data set on Chlamydia pecorum [5] was Active. Further, the IC50 – broadly, the concentration that gives 50% inhibition – in [4] came to 128 µM.

Regarding `CC(C)C(NC(=O)[C@@H]1CCCN1C(=O)[C@@H](NC(=O)OC(C)(C)C)C(C)(C)C)P(=O)(Oc1ccccc1)Oc1ccccc1` (some centres not stated), the Activity entry in the data set with HEp-2 [6] is on record as “<= 3.4%”. Further, the result with Escherichia coli, with Pseudomonas aeruginosa and with Staphylococcus aureus was inactive. Also, in data set [7], the Ratio IC50 was 1.34. Besides, the half-inhibitory concentration (IC50) was 9.3 µM in data set [4] and 3.02 µM at Neutrophil elastase.

On to `CCC(C)C(NC(=O)[C@@H]1CCCN1C(=O)[C@@H](NC(=O)OCc1ccccc1)C(C)(C)C)P(=O)(Oc1ccccc1)Oc1ccccc1` (some centres not stated), for which the Activity result with HEp-2 [6] is recorded as “<= 3.4%”; with HEp-2 [3] it was “Toxic”; with HEp-2 [10], “Non-Toxic”. Besides, the outcome in the data set with Chlamydia pecorum [8] and in the data set with Chlamydia trachomatis [9] was Active. In addition, in data set [4], the IC50 amounted to 24.9 µM.

For `CCC(C)C(NC(=O)[C@@H]1CCCN1C(=O)[C@@H](NC(=O)NC(C)(C)C)C(C)(C)C)P(=O)(Oc1ccccc1)Oc1ccccc1` (some centres not stated), the Activity entry is given as “<= 3.4%” with HEp-2 [6], “Toxic” with HEp-2 [3] and “Non-Toxic” with HEp-2 [10].

Consider `CC(C)C(NC(=O)[C@@H]1CCCN1C(=O)[C@@H](NC(=O)OC(C)(C)C)C(C)C)P(=O)(Oc1ccccc1)Oc1ccccc1` (some centres not stated), for which the values for the Activity result in the data set with HEp-2 [6] and in the data set with HEp-2 [3] were “<= 3.4%” and “<= 25%”, respectively. In addition, the result in the data set on Chlamydia trachomatis [2] and with Chlamydia pecorum [5] was Active. In addition, the result with Escherichia coli, with Pseudomonas aeruginosa and in the data set with Staphylococcus aureus was inactive. Moreover, the Ratio IC50 in [7] turned out to be 1. In addition, the results for the IC50 (in data set [4]; against Neutrophil elastase) were 12.5 µM and 1.15 µM, respectively.

Regarding `CCC(C)C(NC(=O)[C@@H]1CCCN1C(=O)[C@@H](NC(=O)C(C)(C)C)C(C)(C)C)P(=O)(Oc1ccccc1)Oc1ccccc1` (some centres not stated), the Activity result is given as “<= 3.4%” in the data set on HEp-2 [6], “Toxic” with HEp-2 [3] and “Non-Toxic” in the data set on HEp-2 [10]. For the same compound, the outcome in the data set on Chlamydia trachomatis [2] and in the data set on Chlamydia pecorum [5] was Active.

For `CCC(C)C(NC(=O)[C@@H]1CCCN1C(=O)[C@@H](NC(=O)OC(C)(C)C)C(C)(C)C)P(=O)(Oc1ccccc1)Oc1ccccc1` (some centres not stated), the Activity result in the data set on HEp-2 [6] was “<= 3.4%”. Further, the outcome in the data set on Escherichia coli, in the data set with Pseudomonas aeruginosa and with Staphylococcus aureus was inactive. The Ratio IC50 in [7] turned out to be 1.22. Also, the IC50 in [4] came out at 10.3 µM; against Neutrophil elastase, 13.5 µM.

For the compound `CCC(C)C(NC(=O)Cn1cccc(NC(=O)Oc2ccccc2)c1=O)P(=O)(Oc1ccccc1)Oc1ccccc1` (configuration not stated), the outcome in the data set with Chlamydia trachomatis [2] and in the data set on Chlamydia pecorum [5] was Active. The Activity result in the data set with HEp-2 [3] is recorded as “<= 25%”.

As for `CC(C)C(NC(=O)[C@@H]1CCCN1C(=O)[C@@H](NC(=O)NC(C)(C)C)C(C)(C)C)P(=O)(Oc1ccccc1)Oc1ccccc1` (some centres not stated), the figures for the Activity entry in the data set with HEp-2 [6], in the data set with HEp-2 [3] and with HEp-2 [10] were “<= 3.4%”, “Toxic” and “Non-Toxic”, respectively.

Turning to `CC(C)C(NC(=O)C(C)n1cccc(NC(=O)OC(C)(C)C)c1=O)P(=O)(Oc1ccccc1)Oc1ccccc1` (configuration not stated), the result in the data set on Chlamydia pecorum [8], in the data set with Chlamydia trachomatis [9], with Chlamydia trachomatis [2] and with Chlamydia pecorum [5] was Active. Besides, the Activity entry in the data set with HEp-2 [3] is listed as “<= 25%”.

For the compound `CC(C)C(NC(=O)[C@@H]1CCCN1C(=O)[C@@H](NC(=O)OCc1ccccc1)C(C)(C)C)P(=O)(Oc1ccccc1)Oc1ccccc1` (some centres not stated), the Activity entry in the data set on HEp-2 [6] is recorded as “<= 3.4%”; in the data set with HEp-2 [3] it was “Toxic”; in the data set on HEp-2 [10] it was “Non-Toxic”.

For the compound `CC(C)C(NC(=O)C(C)n1cccc(NC(=O)Oc2ccccc2)c1=O)P(=O)(Oc1ccccc1)Oc1ccccc1` (configuration not stated), the outcome with Chlamydia pecorum [8], in the data set on Chlamydia trachomatis [9], in the data set on Chlamydia trachomatis [2] and with Chlamydia pecorum [5] was Active. In the data set on HEp-2 [3], the Activity entry is “<= 25%”. Also, the 50% inhibitory concentration (IC50) in data set [4] is 41.8 µM.

As for `CCC(C)C(NC(=O)C(C)n1cccc(NC(=O)Oc2ccccc2)c1=O)P(=O)(Oc1ccccc1)Oc1ccccc1` (configuration not stated), the outcome in the data set with Chlamydia trachomatis [2] and in the data set with Chlamydia pecorum [5] was Active. For the same compound, the Activity entry in the data set with HEp-2 [3] is given as “<= 25%”. The IC50 in data set [4] came to 19.8 µM.

Turning to `CC(C)C(NC(=O)Cn1cccc(NC(=O)Oc2ccccc2)c1=O)P(=O)(Oc1ccccc1)Oc1ccccc1` (configuration not stated), the result with Chlamydia pecorum [8], with Chlamydia trachomatis [9], in the data set on Chlamydia trachomatis [2] and with Chlamydia pecorum [5] was Active. For the same compound, the Activity result in the data set on HEp-2 [3] is “<= 25%”.

(Values after ChEMBL document CHEMBL4840314, “Optimization of peptide-based inhibitors targeting the HtrA serine protease in Chlamydia: Design, synthesis and biological evaluation of pyridone-based and N-Capping group-modified analogues” (Eur J Med Chem, 2021).)
